According to publication PMC8602434 (Drugs in R&D, 2021):

Legend:
Assay type in all cases: in vivo
[1] = Dog 28-day toxicology study with pharmacokinetic analysis, sc
[2] = Mouse pharmacokinetics, single sc or iv dose, plasma LC-MS; settings: for AUC∞: plasma LC-MS
[3] = Healthy volunteers, multiple-dose arm, sc once daily for 7 days; settings: human
Summary of the method: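 Double-blind, placebo-controlled abdominal sc dosing once daily for 7 days: 1.0 or 3.0 mg, cohorts of 10 (8 active, 2 placebo). Serial blood on Day 1 (predose to 24 h), peak/trough on Days 2–6, Day 7 (predose to 16 h), then to 48 h after last dose. Validated bioanalytical method. Noncompartmental: Day 7 values as steady state, AUCτ, accumulation ratio. AEs recorded.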

[4] = 1.0 mg sc once daily, Day 7, geometric mean, n=5
[5] = 1.0 mg sc once daily, Day 7, median, n=5
[6] = 1.0 mg sc once daily, Day 7, median, n=8
[7] = 3.0 mg sc once daily, Day 1, geometric mean, n=7
[8] = 3.0 mg sc once daily, Day 1, geometric mean, n=8
[9] = 3.0 mg sc once daily, Day 1, median, n=7
[10] = 3.0 mg sc once daily, Day 1, median, n=8
[11] = 3.0 mg sc once daily, Day 7, geometric mean, n=8
[12] = 3.0 mg sc once daily, Day 7, mean (SD), n=8
[13] = 3.0 mg sc once daily, Day 7, median, n=6
[14] = 3.0 mg sc once daily, Day 7, median, n=8

## CCCC[C@H](NC(C)=O)C(=O)N[C@H]1CCC(=O)NC[C@@H](C(=O)N[C@@H](Cc2c[nH]c3ccccc23)C(N)=O)NC(=O)[C@H](CCCNC(=N)N)NC(=O)[C@@H](Cc2ccccc2)NC(=O)[C@H](Cc2c[nH]cn2)NC1=O [PL8177]
[1]; 1.5- and 9.0-mg doses as printed
  Accumulation ratio (Rac), AUClast day 28/AUClast day 1: 0.8
[1]; 40-mg dose
  Accumulation ratio (Rac), AUClast day 28/AUClast day 1: 1.8
[1]; sc
  Difference between mean Cmax and AUClast values, multiple-dose versus single-dose: < 2 fold
[2]; 1 mg/kg sc versus iv
  F (bioavailability): 0.63
[2]; single 1 mg/kg iv
  t½: 12 min
  AUC∞: 753 ng·h/mL
[2]; single 1 mg/kg sc
  Cmax: 703 ng/mL
  tmax: 4.98 min
  t½: 15.6 min
  AUC∞: 476 ng·h/mL
[2]; single 3 mg/kg sc
  Cmax: 2440 ng/mL
  tmax: 15 min
  t½: 30 min
  AUC∞: 1727 ng·h/mL
[3]; 1.0 mg sc once daily, Day 1, geometric mean, n=6
  t½: 246 min
[3]; 1.0 mg sc once daily, Day 1, median, n=6
  CL/F: 20.2 L/h
[3]; [4]
  AI (accumulation index): 1.1
  t½: 402 min
[3]; 1.0 mg sc once daily, Day 7, geometric mean, n=8
  AUCτ: 51.2 ng·h/mL
[3]; 1.0 mg sc once daily, Day 7, mean (SD), n=5
  AI (accumulation index): 1.1 (0.1)
[3]; 1.0 mg sc once daily, Day 7, mean (SD), n=8
  AUCτ: 52.9 (15.0) ng·h/mL
[3]; [5]
  AI (accumulation index): 1.1
  AUC∞: 51.8 ng·h/mL
  Vd/Fss: 174 L
[3]; [6]
  AUCτ: 48.3 ng·h/mL
  tmax: 30 min
[3]; [7]
  AUC∞: 169.0 ng·h/mL
  AUC∞/dose: 56.5 ng·h/mL/mg
[3]; [8]
  Cmax: 53.7 ng/mL
  Cmax/dose: 17.9 ng/mL/mg
[3]; 3.0 mg sc once daily, Day 1, mean (SD), n=7
  AUC∞/dose: 57.2 (10.2) ng·h/mL/mg
[3]; 3.0 mg sc once daily, Day 1, mean (SD), n=8
  Cmax/dose: 18.1 (3.2) ng/mL/mg
[3]; [9]
  AUC∞: 159.0 ng·h/mL
  AUC∞/dose: 53.0 ng·h/mL/mg
  CL/F: 18.9 L/h
  t½: 576 min
[3]; [10]
  AUC0–t: 145.0 ng·h/mL
  Cmax: 50.0 ng/mL
[3]; 3.0 mg sc once daily, Day 7, geometric mean, n=6
  AI (accumulation index): 1.4
[3]; [11]
  AUCτ: 174.0 ng·h/mL
  AUCτ/dose: 58.1 ng·h/mL/mg
  Cmax/dose: 19.1 ng/mL/mg
[3]; 3.0 mg sc once daily, Day 7, mean (SD), n=6
  AI (accumulation index): 1.4 (0.2)
[3]; [12]
  AUCτ: 177.0 (36.0) ng·h/mL
  AUCτ/dose: 59.1 (12.0) ng·h/mL/mg
  Cmax/dose: 19.5 (4.52) ng/mL/mg
[3]; [13]
  AI (accumulation index): 1.3
  AUC∞: 200.0 ng·h/mL
[3]; [14]
  AUCτ: 171.0 ng·h/mL
  AUCτ/dose: 57.1 ng·h/mL/mg
[3]; multiple-dose arm
  AEs leading to study discontinuation, serious AEs, or severe AEs: no reports
  Dose linearity for AUC∞ and Cmax: inconclusive
  Intact drug excreted in the urine: ≤ 1%
  Most commonly reported AEs: injection-site pain, erythema, and induration
  Time after dosing at which Cmax was generally reached (tmax): 15 to 45 min
